Measured values gathered from unrelated publications.
Lines come from different studies, so protocols differ.
Target: Mitogen-activated protein kinase 8 (MAPK8, Homo sapiens, UniProt P45983)

Nc1ncnc2occ(-c3ccc(NC(=O)Nc4cc(C(F)(F)F)ccc4F)cc3)c12 — remaining signal (cell-free assay; inhibitor; 20 µM): 11%
Cc1ccc(NC(=O)c2ccc(C)c(C(F)(F)F)c2)cc1C#Cc1nn(C2CCC(O)CC2)c2ncnc(N)c12 (stereo not shown) — remaining signal (cell-free assay; 10 µM): 35%
Cn1c2c(c3ccc(Cl)c(Cl)c31)C(C#N)C1(CCOCC1)NC2=O (stereo not shown) — ΔTm (thermal stability; DSF; 10 µM): -0.1 °C
C[C@@H]1CN(c2cc(-c3nn(C)c4ccc(OC5(C)CC5)cc34)ncn2)C[C@H](C)O1 — remaining binding (cell-free assay; competition with immobilised ligand; 1 µM): 82%
Cn1c2c(c3ccc(Cl)c(Cl)c31)C(C#N)C1(CCCC1)NC2=O (stereo not shown) — ΔTm (thermal stability; DSF; 10 µM): 0.6 °C
O=C1NC(=O)c2cc(Nc3ccc(F)cc3)c(Nc3ccc(F)cc3)cc21 — remaining signal (cell-free assay; 0.5 µM): 91.4%
Cn1c2c(c3ccc(Cl)c(Cl)c31)C(C#N)C(C)(C)NC2=O (stereo not shown) — ΔTm (thermal stability; DSF; 10 µM): 1.3 °C
Cn1c(=O)n(-c2ccc(C(C)(C)C#N)cc2)c2c3cc(-c4cnc5ccccc5c4)ccc3ncc21 — remaining activity (enzyme activity; inhibitor; 10 µM): 105%
COc1cc(-c2cc(-c3ccc(N4CCNCC4)cc3)cnc2C)cc(OC)c1OC — inhibition (enzyme activity; inhibitor; 1 µM): 2%
CO[C@@H](C)c1c(Nc2ccc([C@@H](N(C)C(=O)C3CCS(=O)(=O)CC3)C(F)(F)F)cc2)cnc2cc(Cl)nn12 — remaining binding (cell-free assay; competition with immobilised ligand; 1 µM): 69%
COc1cc2ncnc(Nc3ccc(Oc4ccccc4)cc3C)c2cc1OC — inhibition (enzyme activity; inhibitor; 1 µM): 1%
CN(c1ccnc(CNc2nc(Nc3ccc4c(c3)CC(=O)N4)ncc2C(F)(F)F)n1)S(C)(=O)=O — remaining binding (cell-free assay; competition with immobilised ligand; 1 µM): 65%
Cc1ccc(C(=O)NCc2ccsc2)cc1C#Cc1cn(C(C)C)c2ncnc(N)c12 — activity vs control (enzyme activity; inhibitor; 1 µM): 103%
Cc1sc(C(=O)NC2COC2)cc1-n1cc(NC(=O)Nc2c(F)cccc2Cl)cn1 — remaining activity (enzyme activity; inhibitor; 10 µM): 76.3%
COc1ccc2c(c1)O[C@H](c1ccc(OC)c(OC)c1)C[C@@H]2NC(=O)C1(c2ccc3c(c2)OC(F)(F)O3)CC1 — remaining binding (cell-free assay; competition with immobilised ligand; 1 µM): 96%
N#Cc1c(NC(=O)c2cccc3ccccc23)sc2c1CCCC2 — remaining signal (cell-free assay; 0.5 µM): 87.3%
CC(C)(C)c1nc2c(s1)c1nc(N)ncc1c1ccc(NS(=O)(=O)c3c(F)cccc3F)c(F)c12 — remaining activity (enzyme activity; inhibitor; radiometric; 1 µM): 75%
c1ccc(N2CCN(Cc3nc4ccccc4[nH]3)CC2)nc1 — remaining binding (binding; competition with immobilised ligand; 1 µM): 100%
COc1cc(/C=C/C(=O)CC(=O)/C=C/c2ccc(O)c(OC)c2)ccc1O — activity vs control (enzyme activity; inhibitor; 1 µM): 99%
CC1=C(C#N)C(c2ccc3c(c2)c(NC(=O)c2ccccc2C)nn3C)C(C#N)=C(C)N1 — remaining binding (cell-free assay; competition with immobilised ligand; 1 µM): 88%
CSc1nc(C)c(-c2ccnc(Nc3ccc(N4CCOCC4)cc3)c2)[nH]1 — inhibition (enzyme activity; inhibitor; 10 µM): 88.6%
CN(C)C1CCN(CC#Cc2nn(C3CCCC3)c3nc(NCc4ccccc4)ncc23)C1 (stereo not shown) — inhibition (enzyme activity; inhibitor; FRET; 0.1 µM): 1%
CC(C)(O)[C@H]1CC[C@H](Nc2ccc3ncc(-c4cccc(C(F)(F)F)c4)n3n2)CC1 — remaining activity (enzyme activity; inhibitor; 1 µM): 107%
CCCOc1ccc([C@@H]2[C@@H](C(=O)O)[C@H](c3ccc4c(c3)OCO4)CN2CC(=O)Nc2c(CC)cccc2CC)cc1 — remaining binding (cell-free assay; competition with immobilised ligand; 1 µM): 87%
FC(F)c1nc2ccccc2n1-c1nc(N2CCOCC2)nc(N2CCOCC2)n1 — remaining activity (enzyme activity; inhibitor; 10 µM): 93%
COc1cc(Nc2cnc(C#N)c(O[C@H](C)CN(C)C)n2)ncc1-c1cnn(C)c1 — remaining activity (enzyme activity; inhibitor; radiometric; 10 µM): 93%
FC(F)(F)Oc1cccc(-c2cnc3ccc(-c4ccncc4)nn23)c1 — activity vs control (enzyme activity; inhibitor; radiometric; 5 µM): 90%
CCN(CC)CCNC(=O)c1c(C)[nH]c(/C=C2\C(=O)Nc3ccc(F)cc32)c1C — remaining signal (cell-free assay; 0.5 µM): 91.8%
COc1cc(Cl)c(C(=O)N[C@@H](CN[C@H]2CC[C@@H](N)CC2)Cc2ccc(C#N)cc2)cc1-c1ccc(CN[C@H](C)c2ccc(C)cc2)o1 — remaining activity (enzyme activity; inhibitor; 1 µM): 100%
CC1(C)NC(=O)c2[nH]c3c(Cl)c(Cl)ccc3c2C1C#N (stereo not shown) — ΔTm (thermal stability; DSF; 10 µM): 0.8 °C
CC(C)(C)C(=O)c1sc(NC2CCCCC2)nc1N — remaining activity (enzyme activity; inhibitor; 10 µM): 98%
O=C(Nc1ccc(Oc2ccc(F)cc2)cc1)N1CCc2ncccc2[C@H]1c1ccc(F)cc1 — remaining binding (cell-free assay; competition with immobilised ligand; 1 µM): 91%
N#CC1c2c([nH]c3c(Cl)c(Cl)ccc23)C(=O)NC12CCCCC2 (racemic) — ΔTm (thermal stability; DSF; 10 µM): 1.8 °C
CNCc1ccc(-c2cc(-c3nc(-c4ccc(S(=O)(=O)C(C)C)cc4)cnc3N)on2)cc1 — inhibition (enzyme activity; inhibitor; 0.4 µM): 6%
